Assay results from ChEMBL document CHEMBL1833819, “Dihydroquinazolines as a novel class of Trypanosoma brucei trypanothione reductase inhibitors: discovery, synthesis, and characterization of their binding mode by protein crystallography” (J Med Chem, 2011).

Experiments:
Trypanothione reductase [1] = biological target: T1, Trypanothione reductase (Trypanosoma brucei brucei, UniProt P39051); assay: Inhibition of recombinant trypanothione reductase from Trypanosoma brucei brucei S427 by DTNB-coupled spectrophotometric assay
Procedure, shortened: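 Recombinant T. brucei brucei S427 TryR tested in a nonenzymatically coupled spectrophotometric assay, where DTNB reduction to TNB is followed as A412 increase. IC50 is the mean of independent duplicates (at least two replicates).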

Trypanothione reductase [2] = biological target: T1, Trypanothione reductase; assay: Competitive inhibition of recombinant trypanothione reductase from Trypanosoma brucei brucei S427 by Lineweaver burk method
Trypanothione reductase [3] = biological target: T1, Trypanothione reductase; assay: Mixed type inhibition of recombinant trypanothione reductase from Trypanosoma brucei brucei S427 by Lineweaver burk method
[4] = system: Trypanosoma brucei brucei; assay: Antitrypanosomal activity against blood stream form Trypanosoma brucei brucei by resazurin fluorescence-based viability assay; type: functional, organism-based
Procedure, shortened: (§1)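 Bloodstream-form T. b. brucei parasites and MRC5 cells were assayed in resazurin fluorescence-based viability tests. […] Pentamidine served as the positive control in all T. brucei plates.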

MRC5 = assay: Cytotoxicity against human MRC5 cells by resazurin fluorescence-based viability assay; type: cell-based; procedure, shortened: as §1
Trypanothione reductase [5] = biological target: Trypanothione reductase (Trypanosoma cruzi, UniProt P28593); assay: Inhibition of trypanothione reductase from Trypanosoma cruzi by DTNB-coupled spectrophotometric assay
Chain of Trypanothione reductase (Trypanosoma cruzi, UniProt P28593) (P28593 whole entry): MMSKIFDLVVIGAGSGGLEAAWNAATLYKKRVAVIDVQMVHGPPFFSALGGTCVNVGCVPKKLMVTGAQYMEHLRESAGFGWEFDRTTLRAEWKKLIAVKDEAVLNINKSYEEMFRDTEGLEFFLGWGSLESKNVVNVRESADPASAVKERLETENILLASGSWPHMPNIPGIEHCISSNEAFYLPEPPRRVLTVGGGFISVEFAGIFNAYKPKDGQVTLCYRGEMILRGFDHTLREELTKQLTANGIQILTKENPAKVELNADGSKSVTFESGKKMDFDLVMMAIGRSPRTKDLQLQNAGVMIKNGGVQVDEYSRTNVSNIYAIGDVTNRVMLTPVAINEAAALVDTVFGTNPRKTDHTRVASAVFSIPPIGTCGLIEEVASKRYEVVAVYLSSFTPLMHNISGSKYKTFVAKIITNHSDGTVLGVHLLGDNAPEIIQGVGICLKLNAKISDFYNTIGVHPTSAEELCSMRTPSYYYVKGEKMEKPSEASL

T1 sequence (P39051 whole entry): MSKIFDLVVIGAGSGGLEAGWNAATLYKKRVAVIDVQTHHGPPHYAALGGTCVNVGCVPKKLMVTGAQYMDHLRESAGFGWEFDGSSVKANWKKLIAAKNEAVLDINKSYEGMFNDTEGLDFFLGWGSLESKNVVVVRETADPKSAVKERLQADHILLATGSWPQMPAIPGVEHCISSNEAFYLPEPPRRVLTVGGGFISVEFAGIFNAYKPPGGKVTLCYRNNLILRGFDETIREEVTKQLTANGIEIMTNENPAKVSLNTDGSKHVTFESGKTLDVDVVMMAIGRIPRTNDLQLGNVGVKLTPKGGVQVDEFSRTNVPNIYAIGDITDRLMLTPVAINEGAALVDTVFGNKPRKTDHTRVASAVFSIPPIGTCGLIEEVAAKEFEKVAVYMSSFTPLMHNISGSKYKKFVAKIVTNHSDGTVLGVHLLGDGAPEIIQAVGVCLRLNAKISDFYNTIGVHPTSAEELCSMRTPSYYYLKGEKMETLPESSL

Structure (SMILES)	IC50 (Trypanothione reductase [1]) [nM]	other results
COC(=O)CN1C(c2cc(OC)c(OC)c(OC)c2)=Nc2ccc(C)cc2C1c1ccccc1 (racemic)	> 100000	
CC(=O)N1CCN(CCN2C(C)=Nc3ccc(Cl)cc3C2c2ccccc2)CC1 (racemic)	1700	
COC(=O)CN1C(c2ccccc2)=Nc2ccc(C)cc2C1c1ccccc1 (racemic)	> 100000	
CC1=Nc2ccc(Cl)cc2C(c2ccccc2)N1CCN(C)C (racemic)	3500	
CC1=Nc2ccc(Cl)cc2C(c2ccc(O)cc2)N1CCN1CCCCC1 (racemic)	20000	
CC1=Nc2ccc(Cl)cc2C(c2ccccc2)N1CCN1CCN(C(=O)c2ccccc2)CC1 (racemic)	1600	
CC1=Nc2ccc(Cl)cc2C(c2ccc(Cl)cc2)N1CCN1CCCCC1 (racemic)	730	
CCOC(=O)CN1C(C)=Nc2ccc(Br)cc2C1c1ccccc1 (racemic)	12000	
CC1=Nc2ccc(Cl)cc2C(c2ccccc2)N1CCN1CCN(C(=O)CN(C)C)CC1 (racemic)	370	Ki (Trypanothione reductase [2]): 270 nM; Ki (Trypanothione reductase [3]): 1780 nM; EC50 [4]: 5600 nM; EC50 (MRC5): 6000 nM
CC1=Nc2ccc(Cl)cc2C(c2ccccc2)N1CCNC(=O)C1CC1 (racemic)	2300	
CC1=Nc2ccc(Cl)cc2C(c2ccccc2)N1Cc1cccc(Cl)c1 (racemic)	3500	
CC1=Nc2ccc(Cl)cc2C(c2ccccc2)N1CCN1CCN(C(=O)c2ccco2)CC1 (racemic)	420	EC50 [4]: 10000 nM; EC50 (MRC5): 23000 nM
CNCCN1C(C)=Nc2ccc(Cl)cc2C1c1ccccc1 (racemic)	2000	
CC1=Nc2ccc(Cl)cc2C(c2ccc(C(C)(C)C)cc2)N1CCN1CCCCC1 (racemic)	7900	
CC1=Nc2ccc(I)cc2C(c2ccccc2)N1CCN1CCCCC1 (racemic)	350	EC50 [4]: 550 nM; EC50 (MRC5): 6800 nM
CC1=Nc2ccc(Cl)cc2C(c2ccccc2)N1CCc1ccccc1 (racemic)	2000	
CC1=Nc2ccc(Cl)cc2C(c2cccc(Cl)c2)N1CCN1CCCCC1 (stereo not drawn)	1200	
CC1=Nc2ccc(Cl)cc2C(c2ccccc2)N1CCN1CCN(C(=O)C2CC2)CC1 (racemic)	1500	
CC1=Nc2ccc(Cl)cc2C(C2CCCCC2)N1CCN1CCCCC1 (racemic)	27000	
CC1=Nc2ccc(Cl)cc2C(c2ccc(C)cc2)N1CCCN(C)C (racemic)	230	Ki (Trypanothione reductase [2]): 190 nM; Ki (Trypanothione reductase [3]): 1460 nM; EC50 [4]: 730 nM; EC50 (MRC5): 1900 nM
O=C1CN2C(=Nc3ccc(Br)cc3C2c2ccccc2)CN1 (racemic)	37000	
CCC1=Nc2ccc(Br)cc2C(c2ccccc2)N1CC(=O)OC (racemic)	23000	
COc1ccc(C2c3cc(Cl)ccc3N=C(C)N2CCN2CCCCC2)cc1 (racemic)	1500	
CC1=Nc2ccc(Cl)cc2C(O)(c2ccc(F)cc2)N1CCN1CCCCC1 (racemic)	8300	
CC1=Nc2c(-c3ccccc3)cc(Cl)cc2C(c2ccccc2)N1CCCN(C)C (racemic)	24000	
CC1=Nc2ccc(Cl)cc2C(c2ccccc2)N1CCCN(C)C (racemic)	1000	EC50 (MRC5): 2700 nM

Structure (SMILES)	IC50 (Trypanothione reductase [1]) [nM]	other results
CC1=Nc2ccc(Cl)cc2C(c2ccccc2)N1Cc1ccc(C)cc1 (racemic)	1300	
CC1=Nc2ccc(-c3cc4ccccc4o3)cc2C(c2ccccc2)N1CCN1CCCCC1 (racemic)	8500	
CC1=Nc2ccc(Cl)cc2C(c2ccc(Cl)c(Cl)c2)N1CCN1CCCCC1 (racemic)	1300	
CC1=Nc2ccc(Cl)cc2C(c2cccc(C)c2)N1CCN1CCCCC1 (racemic)	4600	
O=C1CN2C(=Nc3ccc(Br)cc3C2c2ccccc2)CCN1 (racemic)	39000	
COC(=O)CN1C(C)=Nc2ccc(C)cc2C1c1ccccc1 (racemic)	67000	IC50 (Trypanothione reductase [5]): 38000 nM
CC1=Nc2ccc(Cl)cc2C(c2ccccc2)N1Cc1ccc(C(F)(F)F)cc1 (racemic)	2200	
CC1=Nc2ccc(Cl)cc2C(c2ccc(C)cc2)N1CCN1CCCCC1 (racemic)	590	EC50 [4]: 1400 nM; EC50 (MRC5): 5000 nM
CC1=Nc2ccc(Cl)cc2C(c2ccccc2)N1Cc1ccc(Cl)cc1 (racemic)	2200	
CC1=Nc2ccc(Cl)cc2C(c2ccccc2)N1CCO (racemic)	1700	
CC1=Nc2ccc(Cl)cc2C(c2ccc(F)cc2)N1CCN1CCCCC1 (racemic)	4900	
CC1=Nc2ccc(Cl)cc2C(c2ccccc2)N1CCNC(=O)Cc1ccccc1 (racemic)	1800	
CC1=Nc2ccc(Cl)cc2C(O)(c2ccc(C)cc2)N1CCN1CCCCC1 (racemic)	710	EC50 [4]: 1500 nM; EC50 (MRC5): 5700 nM
COc1ccccc1CN1C(C)=Nc2ccc(Cl)cc2C1c1ccccc1 (racemic)	1100	
CC1=Nc2ccc(-c3cccc4ccccc34)cc2C(c2ccccc2)N1CCN1CCCCC1 (racemic)	8000	
CC1=Nc2ccc(-c3ccccc3)cc2C(c2ccccc2)N1CCN1CCCCC1 (racemic)	7300	EC50 [4]: 750 nM; EC50 (MRC5): 3400 nM
CC1=Nc2ccc(-c3ccco3)cc2C(c2ccccc2)N1CCN1CCCCC1 (racemic)	1300	
CC1=Nc2ccc(Br)cc2C(c2ccccc2)N1CC(=O)O (racemic)	37000	
CC1=Nc2ccc(Cl)cc2C(c2ccccc2)N1CCNC(=O)CN(C)C (racemic)	810	EC50 [4]: 13000 nM; EC50 (MRC5): 12000 nM
CC1=Nc2ccc(Cl)cc2C(c2ccccc2)N1CCN1CCOCC1 (racemic)	2800	
CC(=O)NCCN1C(C)=Nc2ccc(Cl)cc2C1c1ccccc1 (racemic)	2100	
CC1=Nc2ccccc2C(c2ccccc2)N1CCN1CCCCC1 (racemic)	780	EC50 [4]: 12000 nM; EC50 (MRC5): 23000 nM
CC1=Nc2ccc(Cl)cc2C(c2ccccc2)N1CCN1CCN(C)CC1 (racemic)	930	Ki (Trypanothione reductase [2]): 320 nM; EC50 (MRC5): 4600 nM
CC1=Nc2ccc(-c3ccsc3)cc2C(c2ccccc2)N1CCN1CCCCC1 (stereo not drawn)	790	
CC1=Nc2ccc(Cl)cc2C(c2cccc(O)c2)N1CCN1CCCCC1 (racemic)	1600	
CC1=Nc2ccc(Cl)cc2C(c2ccccc2)N1Cc1ccccc1 (racemic)	930	EC50 [4]: 13000 nM; EC50 (MRC5): 46000 nM

Structure (SMILES)	IC50 (Trypanothione reductase [1]) [nM]	other results
CC1=Nc2ccc(Cl)cc2C(Cc2ccccc2)N1CCN1CCCCC1 (racemic)	50000	
COC(=O)CN1C(C)=Nc2ccc(Br)cc2C1c1ccccc1Cl (racemic)	> 100000	
COC(=O)CN1C(CN2CCOCC2)=Nc2ccc(Br)cc2C1c1ccccc1 (racemic)	89000	
CC1=Nc2ccc(Cl)cc2C(c2cccc(F)c2)N1CCN1CCCCC1 (stereo not drawn)	900	EC50 [4]: 2000 nM; EC50 (MRC5): 10000 nM
CC1=Nc2ccc(Cl)cc2C(c2ccccc2)N1Cc1ccccc1F (racemic)	940	EC50 [4]: 14000 nM; EC50 (MRC5): 36000 nM
COCC(=O)NCCN1C(C)=Nc2ccc(Cl)cc2C1c1ccccc1 (racemic)	1300	
COCC(=O)N1CCN(CCN2C(C)=Nc3ccc(Cl)cc3C2c2ccccc2)CC1 (racemic)	1600	
CC1=Nc2ccc(Cl)cc2C(c2ccccc2)N1Cc1cccc(C(F)(F)F)c1 (racemic)	1500	
CC1=Nc2ccc(-c3ccncc3)cc2C(c2ccccc2)N1CCN1CCCCC1 (stereo not drawn)	4400	
CC1=Nc2ccc(Cl)cc2C(c2ccccc2)N1CCNC(=O)OC(C)(C)C (racemic)	2600	
CC1=Nc2ccc(Br)cc2C(c2ccccc2)N1CC(=O)NN (racemic)	15000	
CC1=Nc2ccc(Cl)cc2C(c2ccccc2)N1CCNC(=O)c1ccccc1 (racemic)	1700	
CC1=Nc2ccc(Cl)cc2C(c2ccccc2)N1CCNC(=O)c1ccco1 (racemic)	860	Ki (Trypanothione reductase [2]): 440 nM; Ki (Trypanothione reductase [3]): 2270 nM; EC50 [4]: 19000 nM; EC50 (MRC5): 22000 nM
CC1=Nc2ccc(Cl)cc2C(c2ccccc2)N1Cc1cccc(N(C)C)c1 (racemic)	810	EC50 [4]: 6400 nM; EC50 (MRC5): 27000 nM
CC1=Nc2ccc(Cl)cc2C(c2ccccc2)N1CCN1CCCCC1 (racemic)	1800	EC50 [4]: 1300 nM; EC50 (MRC5): 14000 nM
COc1ccc(C2(O)c3cc(Cl)ccc3N=C(C)N2CCN2CCCCC2)cc1 (racemic)	4900	
CC1=Nc2ccc(Cl)cc2C(c2ccc(C)c(C)c2)N1CCN1CCCCC1 (racemic)	6800	
CCN1C(C)=Nc2ccc(Cl)cc2C1c1ccccc1 (racemic)	1200	
CC1=Nc2ccc(Cl)cc2C(c2ccccc2)N1CCN1CCN(C(=O)Cc2ccccc2)CC1 (racemic)	2000	
COc1cccc(C2c3cc(Cl)ccc3N=C(C)N2CCN2CCCCC2)c1 (stereo not drawn)	28000	
CC1=Nc2ccc(Br)cc2C(c2ccccc2)N1CCN1CCCCC1 (racemic)	790	EC50 [4]: 440 nM; EC50 (MRC5): 8400 nM
COC(=O)CN1C(CCN2CCOCC2)=Nc2ccc(Br)cc2C1c1ccccc1 (racemic)	93000	
COC(=O)CN1C(C)=Nc2ccc(Cl)cc2C1c1ccccc1 (racemic)	9400	
CC1=Nc2ccc(Cl)cc2C(c2ccccc2)N1CCN1CCN(C(=O)OC(C)(C)C)CC1 (racemic)	1500	
